Only some compounds are listed: those with a hit (about 4% of all), similar ones and a draw of the others.
BB579 growth dn: yeast BB579 growth reduction in restrictive medium; AID 804; inhibition, % at 10 µM; actives 0.51% (n = 140,000); S. cerevisiae BB579 growth, OD615, 48 h;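 active means inhibition above a set limit, 3 SD over the mean compound inhibition, cut at about 44% in these data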
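Test system: S. cerevisiae DeaD strain BB579 yeast; Medium: restrictive CSMM-D medium; Compound: one dose, 10 µM compound with 0.25% DMSO; Incubation: 4 h cell preincubation, 48 h compound exposure, 30 °C humidified; Signal: OD at 615 nm; Benchmarks: amphotericin B at 10 µg/mL as positive control.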
Measles CPE: protection of cells from measles virus; Measles virus-infected cells, CPE protection, absorbance; protection (pct of control), % at 4 µM; actives 1.5% (n = 140,000); AID 841; in the data active means protection mostly above about 24%, no sharp cut-off; inactive means mostly below about 26%
RAM inhibit: yeast RAM network inhibition. actives 1.8% (n = 190,000). inhibition, % at 50 µM. S. cerevisiae dse1pr::URA3 reporter, 5-FOA growth OD615, 2 d; analog-sensitive cbk1-as2 kinase mutant strain;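 active means inhibition above a set limit, 3 SD over mean compound inhibition, cut at about 8.4% in these data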;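 further: inhibition rescues growth on 5-FOA so higher OD means more RAM inhibition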
MDM2 E3 inh: inhibitors of human Mdm2 E3 ubiquitin ligase; actives 0.11% (n = 210,000); Q00987; signal enhancement, % at 5 µM; cell-based MDM2 ubiquitination luciferase reporter, 2 h; 0 = plate control, 100 = twice control, blank-subtracted;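 active means signal enhancement of 30% or more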;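 further: luminescence tracks abundance of the self-degrading MDM2-luciferase fusion protein; higher signal means inhibition of MDM2 E3 ligase activity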
Target sequence (Q00987 whole entry, looked up, the tested form may be a part): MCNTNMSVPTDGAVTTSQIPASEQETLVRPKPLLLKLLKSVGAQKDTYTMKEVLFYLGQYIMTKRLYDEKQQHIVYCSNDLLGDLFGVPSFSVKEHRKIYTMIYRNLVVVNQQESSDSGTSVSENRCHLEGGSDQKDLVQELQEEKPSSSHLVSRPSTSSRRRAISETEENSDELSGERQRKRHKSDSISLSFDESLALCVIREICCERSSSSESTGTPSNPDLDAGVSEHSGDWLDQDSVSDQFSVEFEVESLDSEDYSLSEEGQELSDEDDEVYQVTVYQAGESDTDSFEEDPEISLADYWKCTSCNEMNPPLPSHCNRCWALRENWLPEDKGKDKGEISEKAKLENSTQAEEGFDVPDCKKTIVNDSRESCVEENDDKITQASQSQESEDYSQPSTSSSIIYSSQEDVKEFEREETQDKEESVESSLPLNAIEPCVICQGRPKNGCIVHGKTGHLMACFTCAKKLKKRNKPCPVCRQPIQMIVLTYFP
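Test system: mammalian cells stably expressing self-ubiquitinating, self-degrading MDM2 E3–luciferase fusion; Amount: 2000 cells in each well; Medium: DMEM; Schedule: 4 h settle plus 2 h compound, 37 °C; Technique: SteadyLite luciferase luminescence after 15 min room-temperature reagent incubation; Benchmarks: plate control and blank wells.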
Yeast life ext: extends the lifespan of yeast; S. cerevisiae growth with nicotinamide, OD615; deaD strain in restrictive glucose medium; inhibition of the nicotinamide effect, % at 10 µM; actives 0.68% (n = 130,000); AID 775;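 active means inhibition above a set limit, placed 3 SD over the median of all compounds, cut at about 26% in these data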
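assay system = DeaD-strain S. cerevisiae | buffer or medium = restrictive glucose medium | reagent = 1.5 mM nicotinamide | compound = 10 µM single point, 0.25% DMSO | incubation = 48 h compound exposure at 30 °C, humidified | signal = OD615 measurement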
Insulin prom inh: TRM-6 insulin promoter activity inhibition; TRM-6 cells, insulin promoter-eGFP reporter, imaging; reporter expression induced with tamoxifen; inhibition, % at 2 µM; actives 0.9% (n = 130,000); AID 1273;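 active means inhibition above the mean plus 3 SD, with well images judged a real hit on visual review, cut at about 60% in these data, passing the limit was not always enough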
Numbers stand for hits; i = inactive; nt = no result given.

SMILES	BB579 growth dn	Measles CPE	RAM inhibit	MDM2 E3 inh	Yeast life ext	Insulin prom inh
O=S(=O)(c1ccc(Oc2ccc(-c3nnco3)cc2)nc1)N1CCC(Cc2ccccc2)CC1	i	43.3	i	i	i	i
O=C1CCCC(=NCc2ccco2)C1	i	35.7	i	i	i	nt
Cc1cc2c(cc(C(=O)O)n2C)s1	56	i	i	i	i	nt
Cc1ccc(-n2c(C(C)C)nc3oc4ccccc4c(=O)c3c2=O)cc1	nt	nt	nt	i	nt	nt
COc1ccc(Cl)cc1-c1nc(-c2ccc(NC(=O)c3ccncc3)cc2)no1	nt	nt	nt	nt	nt	i
Cc1nc2ccc(NC(=O)c3cc([N+](=O)[O-])cc([N+](=O)[O-])c3Cl)cc2s1	89	i	i	i	i	nt
CCOC(=O)c1c(NC(=O)c2ccccc2)sc2c1CCc1ccccc1-2	i	i	i	i	i	i
COn1c(SCc2cccc(Cl)c2)nc2ccccc2c1=O	i	i	i	i	i	i
Cc1c(Cc2ccccc2)sc(NC(=O)/C=C/c2cccc3ccccc23)c1C(N)=O	i	i	9.8	i	i	nt
Cc1c(Cl)cccc1-n1c(SCC(=O)NCc2ccccc2Cl)nnc1-c1ccncc1	i	i	i	i	i	i
CCN(CC)S(=O)(=O)c1ccc(C)c(C(=O)Oc2cccc(-c3cnc4ccccc4n3)c2)c1	i	i	9.3	i	i	i
C=C(C)n1c(=O)[nH]c2ccccc21	i	i	i	i	i	nt
O=c1c(Cl)c(NCCCO)cnn1-c1nc2ccccc2[nH]1	i	i	i	i	80.6	i
Cc1ccc(NC(=S)N=Nc2c(O)n(C)c3ccc(S(=O)(=O)N4CCOCC4)cc23)cc1C	i	i	9.4	i	i	i
CN(CC(=O)Nc1ccccc1C(F)(F)F)C(=O)COc1ncnc2ccccc12	nt	nt	i	i	nt	i
Cc1sc2nc(C3CC3)nc(SCC(=O)N3c4ccccc4CC3C)c2c1C (stereo not drawn)	i	63.8	i	i	i	i
O=C(CSc1ccc(Cl)cc1)N1CCN(c2ncc(C(F)(F)F)cc2Cl)CC1	i	i	11.3	i	i	i
Cc1ccc(NC(=O)C2C3/C=C\CCCCC32)cc1C (stereo not drawn)	i	i	i	i	i	nt
CCOC(=O)C1CCCC(NS(=O)(=O)c2ccc(NC(C)=O)cc2)C1 (stereo not drawn)	i	91	i	i	i	i
CCOC(=O)/C(C#N)=C/C1=C(N2CCOCC2)CC(C)(C)OC1	nt	nt	nt	i	nt	nt
CCc1c(C)c(C#N)c2nc3ccccc3n2c1N1CCN(c2cc(C)ccn2)CC1	i	i	i	i	i	i
Clc1ccc(Cn2c(-c3cccnc3Cl)nc3ccccc32)c(Cl)c1	i	i	i	i	i	nt
CC(CNC(=O)c1cc(Cl)ccc1[N+](=O)[O-])NC(=O)c1cc(Cl)ccc1[N+](=O)[O-] (stereo not drawn)	i	i	i	i	i	nt
COc1ccc(C2NCCC3(O)CCCCC23)c(OC)c1OC (stereo not drawn)	i	35	i	i	i	i
CCOc1ccccc1NC(=O)C(OC(=O)c1ccccc1O)c1ccccc1 (stereo not drawn)	i	i	8.9	i	i	i
SMILES	BB579 growth dn	Measles CPE	RAM inhibit	MDM2 E3 inh	Yeast life ext	Insulin prom inh
CCOCCCn1cnc2c(c1=O)c1nc3ccccc3nc1n2-c1ccc(C)cc1	i	i	i	i	i	i
CC(=O)Nc1ccc(NC(=O)CSc2nnc3c4ccccc4n(C)c3n2)cc1	nt	nt	8.5	i	nt	i
CC1=C(C(=O)Nc2ccccc2C(F)(F)F)C(c2sccc2C)NC(=S)N1 (stereo not drawn)	nt	nt	i	i	nt	nt
Cc1ccc(C(=O)N(c2ccccc2)C2CC(C)N(C(=O)c3ccco3)c3ccccc32)cc1 (stereo not drawn)	i	i	i	i	33.9	i
O=C(C1=C(O)/C(=C/c2ccc(O)cc2)CCC1)C(F)(F)F	100.2	i	i	i	nt	i
O=C(c1cccc(F)c1F)N1CCCC1	i	i	i	i	nt	i
Cc1nc([N+](=O)[O-])c(Br)n1CC(=O)c1ccc(Cl)cc1	i	i	i	i	i	68.8
CCCn1nnc(NC(=O)c2ccc(-c3cccc(Cl)c3)o2)n1	i	i	i	i	i	i
O=C(Nc1cc2c(oc1=O)CCCC2=O)c1ccc(Cl)cc1	i	i	i	i	i	i
O=C(CN1CCCc2ccccc21)N/N=C/c1c(O)ccc2ccccc12	i	i	i	i	i	i
COc1ccc(-c2nnc(Nc3ccc(CC(N)=O)cc3)c3ccccc23)cc1	i	64	i	i	i	nt
